Data on four molecules can be found in ChEMBL document CHEMBL1157465, “Design, synthesis, and biological evaluation of novel 3-aryl-4-(1H-indole-3yl)-1,5-dihydro-2H-pyrrole-2-ones as vascular endothelial growth factor receptor (VEGF-R) inhibitors” (J Med Chem, 2008).

The target in assay [1] is Vascular endothelial growth factor receptor 3 (Homo sapiens, UniProt P35916). Kind of assay: Inhibition of human recombinant VEGFR3. In outline: (§1)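 Recombinant human tyrosine kinases (EPHB4, TIE2, VEGF-R2, VEGF-R3), expressed in Sf9 insect cells as GST- or His-fusions, with poly(Glu,Tyr) 4:1 as substrate. Conditions: 1 µM [γ-33P]ATP, pH 7.5 HEPES buffer with Mg/Mn, DTT and vanadate, 30 °C for 80 min, 1% DMSO. Ten concentrations were tested and IC50 came from scintillation counting of incorporated 33P.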

The target in assay [2] is Proto-oncogene tyrosine-protein kinase Src (Homo sapiens, UniProt P12931). Kind of assay: Inhibition of human recombinant SRC. In outline:
(§2)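 Human kinases expressed in Sf9 cells via baculovirus as GST or His fusions and affinity purified. 33PanQinase assay in 60 mM HEPES-NaOH pH 7.5, 3 mM MgCl2, 3 mM MnCl2, 3 µM orthovanadate, 1.2 mM DTT, 1 µM [γ-33P]ATP, 1% DMSO; 30 °C, 80 min. Substrates: poly(Glu,Tyr) 4:1 for ERBB2, IGF1-R and SRC; poly(Ala,Glu,Lys,Tyr) 6:2:5:1 for FLT3. IC50 from 10 concentrations by scintillation counting.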

Assay [3] has as its target Insulin-like growth factor 1 receptor (Homo sapiens, UniProt P08069). As to the kind of experiment: Inhibition of human recombinant IGF1R. In a few lines:
as §2

Assay [4] addresses Casein kinase II subunit alpha (Homo sapiens, UniProt P68400). Kind of assay: Inhibition of human recombinant CK2A1. In outline:
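Human kinases expressed in Sf9 cells by baculovirus as GST or His fusions and affinity purified. Radiometric 33PanQinase assay: 60 mM HEPES-NaOH pH 7.5, 3 mM MgCl2, 3 mM MnCl2, 3 µM orthovanadate, 1.2 mM DTT, 1 µM [γ-33P]ATP, 50-400 ng enzyme, 1% DMSO; 30 °C, 80 min. Substrates: B-Raf-VE, MEK1 KM; CDK2/CycA, histone H1; CK2-A1, casein; COT, autophosphorylation. IC50 from 10 concentrations; 33Pi incorporation by scintillation.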

The target in assay [5] is Vascular endothelial growth factor receptor 2 (Homo sapiens, UniProt P35968). Kind of assay: Inhibition of human recombinant VEGFR2. In outline:
as §1

The target in assay [6] is T1, Receptor-type tyrosine-protein kinase FLT3 (Homo sapiens, UniProt P36888).
T1 sequence (P36888 whole entry): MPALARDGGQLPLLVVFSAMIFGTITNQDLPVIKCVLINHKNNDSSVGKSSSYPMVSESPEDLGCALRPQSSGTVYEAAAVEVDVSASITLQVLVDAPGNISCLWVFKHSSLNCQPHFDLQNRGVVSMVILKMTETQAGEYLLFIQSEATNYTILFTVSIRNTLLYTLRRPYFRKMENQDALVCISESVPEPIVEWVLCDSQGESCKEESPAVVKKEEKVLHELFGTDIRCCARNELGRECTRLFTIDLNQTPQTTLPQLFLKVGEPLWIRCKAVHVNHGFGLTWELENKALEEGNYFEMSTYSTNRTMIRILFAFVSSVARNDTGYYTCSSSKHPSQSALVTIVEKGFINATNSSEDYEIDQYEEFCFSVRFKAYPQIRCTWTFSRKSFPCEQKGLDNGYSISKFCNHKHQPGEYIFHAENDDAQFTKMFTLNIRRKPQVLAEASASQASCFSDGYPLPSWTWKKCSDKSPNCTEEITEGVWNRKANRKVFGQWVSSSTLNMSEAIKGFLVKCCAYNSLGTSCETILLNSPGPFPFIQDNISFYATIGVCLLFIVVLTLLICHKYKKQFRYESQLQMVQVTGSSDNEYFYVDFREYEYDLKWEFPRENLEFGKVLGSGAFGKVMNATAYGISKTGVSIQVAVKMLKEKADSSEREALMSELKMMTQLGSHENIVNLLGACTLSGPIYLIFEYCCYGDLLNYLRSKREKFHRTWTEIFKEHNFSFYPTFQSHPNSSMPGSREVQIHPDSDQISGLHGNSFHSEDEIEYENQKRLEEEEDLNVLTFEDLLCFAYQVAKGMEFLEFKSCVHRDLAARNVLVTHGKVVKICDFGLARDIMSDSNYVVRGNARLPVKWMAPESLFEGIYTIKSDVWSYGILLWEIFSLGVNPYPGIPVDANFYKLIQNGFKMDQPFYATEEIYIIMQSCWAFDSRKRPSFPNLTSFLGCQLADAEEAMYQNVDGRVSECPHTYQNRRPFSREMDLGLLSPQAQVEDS
Kind of assay: Inhibition of human recombinant FLT3. In outline: as §2

For assay [7], the target named is Angiopoietin-1 receptor (Homo sapiens, UniProt Q02763). As to the kind of experiment: Inhibition of human recombinant TIE2. In outline: as §1
In assay [8] the target is Receptor tyrosine-protein kinase erbB-2 (Homo sapiens, UniProt P04626). As to the kind of experiment: Inhibition of human recombinant ERBB2. In outline: as §2
Assay [9] is filed under the species Homo sapiens. Kind of assay: Antiangiogenic activity in VEGF-induced HLMEC assessed as sprouts per bead at 1.3 uM after 24 hrs by sprouting assay. The assay is classed as functional. In a few lines: (§3)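 HLMEC seeded on cytodex-3 microcarrier beads and embedded in 3D fibrinogen gel with 20 ng/mL VEGF plus compound at a final 1.3 or 2.6 µM (from 1 mM DMSO stock). Gel polymerised with 0.65 U/mL thrombin and overlaid with MCDB131, 5% FCS, 5% human serum and 200 U/mL Trasylol. Negative control: gel without growth factors. After 24 h, fixed in 1% PFA; sprouts per 50 beads counted microscopically. Triplicates per condition, n = 9 experiments.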

The target in assay [10] is Ephrin type-B receptor 4 (Homo sapiens, UniProt P54760). Kind of assay: Inhibition of human recombinant EPHB4. In a few lines: as §1
Assay [11] has as its target Epidermal growth factor receptor (Homo sapiens, UniProt P00533). Kind of assay: Inhibition of human recombinant EGFR.
The species entered for assay [12] is Homo sapiens. As to the kind of experiment: Induction of apoptosis in HDMEC at 2.1 uM after 5 hrs. The assay is classed as functional. In outline:
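Positive-control condition: HDMEC treated 5 h at 2.1 µM. Adherent cells plus supernatant stained for cleaved caspase-3 and analysed by FACS as percent apoptotic cells. Repeated three times.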

For assay [13], the species on record is Homo sapiens. Kind of assay: Induction of apoptosis in HDMEC assessed as cleaved caspase 3 at 1.3 uM after 24 hrs. Format: functional. In outline:
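HDMEC incubated 24 h with compound. Adherent cells and supernatant harvested together, stained with an antibody to cleaved caspase-3, and analysed by FACS as percent apoptotic cells. Three independent repeats.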

Assay [14] is filed under the species Homo sapiens. Kind of assay: Antiangiogenic activity in VEGF-induced HLMEC assessed as number of sprouts per bead at 2.6 uM after 24 hrs by sprouting assay. The assay is classed as functional. In outline: as §3

Chain of Angiopoietin-1 receptor (Q02763 whole entry): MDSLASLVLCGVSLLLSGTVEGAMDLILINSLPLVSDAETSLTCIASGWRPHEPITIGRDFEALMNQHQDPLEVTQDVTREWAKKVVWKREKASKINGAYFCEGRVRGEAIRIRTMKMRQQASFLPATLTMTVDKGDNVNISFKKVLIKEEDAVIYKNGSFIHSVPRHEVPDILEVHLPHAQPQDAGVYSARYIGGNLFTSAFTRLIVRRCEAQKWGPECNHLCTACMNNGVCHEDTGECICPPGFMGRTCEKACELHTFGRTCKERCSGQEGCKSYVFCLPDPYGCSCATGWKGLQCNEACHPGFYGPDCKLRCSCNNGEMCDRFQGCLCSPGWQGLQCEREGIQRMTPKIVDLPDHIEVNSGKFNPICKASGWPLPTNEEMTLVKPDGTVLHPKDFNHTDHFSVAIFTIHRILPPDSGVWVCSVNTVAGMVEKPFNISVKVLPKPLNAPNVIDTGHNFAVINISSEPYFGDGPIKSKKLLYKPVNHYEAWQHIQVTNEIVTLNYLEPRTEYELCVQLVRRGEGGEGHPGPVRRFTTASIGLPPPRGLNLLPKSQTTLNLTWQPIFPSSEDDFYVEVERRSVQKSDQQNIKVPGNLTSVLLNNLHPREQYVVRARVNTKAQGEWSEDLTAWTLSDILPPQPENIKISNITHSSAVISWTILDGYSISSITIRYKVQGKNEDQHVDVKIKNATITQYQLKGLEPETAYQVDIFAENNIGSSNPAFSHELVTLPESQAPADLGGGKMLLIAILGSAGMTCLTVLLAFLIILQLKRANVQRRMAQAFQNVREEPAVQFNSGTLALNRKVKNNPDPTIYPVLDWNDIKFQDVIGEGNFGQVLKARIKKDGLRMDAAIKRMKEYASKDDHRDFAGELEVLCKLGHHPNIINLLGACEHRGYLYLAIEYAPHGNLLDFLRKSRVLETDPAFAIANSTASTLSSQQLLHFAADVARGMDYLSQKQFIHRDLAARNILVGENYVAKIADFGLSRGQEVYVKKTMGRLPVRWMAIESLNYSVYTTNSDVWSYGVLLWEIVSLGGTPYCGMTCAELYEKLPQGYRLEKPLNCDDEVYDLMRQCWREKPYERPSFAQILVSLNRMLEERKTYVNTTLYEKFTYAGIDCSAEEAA
Chain of Vascular endothelial growth factor receptor 3 (P35916 whole entry, the tested form may be a part): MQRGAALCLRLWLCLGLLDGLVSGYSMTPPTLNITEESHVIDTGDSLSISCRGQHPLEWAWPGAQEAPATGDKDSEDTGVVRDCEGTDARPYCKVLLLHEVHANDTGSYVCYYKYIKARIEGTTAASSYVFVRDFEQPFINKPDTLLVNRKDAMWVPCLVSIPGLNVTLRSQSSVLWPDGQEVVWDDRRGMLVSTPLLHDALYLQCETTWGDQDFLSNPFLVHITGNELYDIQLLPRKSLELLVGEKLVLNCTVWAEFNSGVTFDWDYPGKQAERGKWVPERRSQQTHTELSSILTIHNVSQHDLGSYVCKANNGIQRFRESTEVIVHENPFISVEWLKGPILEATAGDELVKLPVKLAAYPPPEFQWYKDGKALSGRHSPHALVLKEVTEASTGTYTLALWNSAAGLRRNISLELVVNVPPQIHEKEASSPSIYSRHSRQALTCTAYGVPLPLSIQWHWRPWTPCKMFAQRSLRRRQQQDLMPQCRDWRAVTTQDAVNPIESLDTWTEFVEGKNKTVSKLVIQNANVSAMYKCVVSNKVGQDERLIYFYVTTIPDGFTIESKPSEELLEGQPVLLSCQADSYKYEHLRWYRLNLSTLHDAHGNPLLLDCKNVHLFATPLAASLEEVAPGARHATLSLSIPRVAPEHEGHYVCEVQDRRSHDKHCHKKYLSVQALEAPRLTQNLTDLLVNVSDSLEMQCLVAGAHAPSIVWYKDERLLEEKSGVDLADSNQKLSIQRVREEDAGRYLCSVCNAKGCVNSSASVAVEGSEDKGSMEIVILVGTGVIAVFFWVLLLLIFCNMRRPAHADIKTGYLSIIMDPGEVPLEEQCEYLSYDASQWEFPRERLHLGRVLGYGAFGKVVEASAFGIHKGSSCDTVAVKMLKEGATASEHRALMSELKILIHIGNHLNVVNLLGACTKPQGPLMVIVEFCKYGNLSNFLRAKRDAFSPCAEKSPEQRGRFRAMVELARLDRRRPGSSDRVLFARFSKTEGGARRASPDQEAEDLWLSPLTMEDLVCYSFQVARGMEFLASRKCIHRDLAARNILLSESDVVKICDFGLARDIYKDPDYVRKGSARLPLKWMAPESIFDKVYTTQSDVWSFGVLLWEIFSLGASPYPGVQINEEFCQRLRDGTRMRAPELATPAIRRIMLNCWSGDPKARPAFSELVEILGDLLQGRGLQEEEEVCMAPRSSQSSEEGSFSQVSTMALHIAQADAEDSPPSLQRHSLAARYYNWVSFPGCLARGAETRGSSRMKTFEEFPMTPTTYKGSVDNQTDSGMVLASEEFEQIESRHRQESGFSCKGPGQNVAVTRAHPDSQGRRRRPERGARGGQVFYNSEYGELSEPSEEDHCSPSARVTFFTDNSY
Chain of Insulin-like growth factor 1 receptor (P08069 31-736 limits assumed): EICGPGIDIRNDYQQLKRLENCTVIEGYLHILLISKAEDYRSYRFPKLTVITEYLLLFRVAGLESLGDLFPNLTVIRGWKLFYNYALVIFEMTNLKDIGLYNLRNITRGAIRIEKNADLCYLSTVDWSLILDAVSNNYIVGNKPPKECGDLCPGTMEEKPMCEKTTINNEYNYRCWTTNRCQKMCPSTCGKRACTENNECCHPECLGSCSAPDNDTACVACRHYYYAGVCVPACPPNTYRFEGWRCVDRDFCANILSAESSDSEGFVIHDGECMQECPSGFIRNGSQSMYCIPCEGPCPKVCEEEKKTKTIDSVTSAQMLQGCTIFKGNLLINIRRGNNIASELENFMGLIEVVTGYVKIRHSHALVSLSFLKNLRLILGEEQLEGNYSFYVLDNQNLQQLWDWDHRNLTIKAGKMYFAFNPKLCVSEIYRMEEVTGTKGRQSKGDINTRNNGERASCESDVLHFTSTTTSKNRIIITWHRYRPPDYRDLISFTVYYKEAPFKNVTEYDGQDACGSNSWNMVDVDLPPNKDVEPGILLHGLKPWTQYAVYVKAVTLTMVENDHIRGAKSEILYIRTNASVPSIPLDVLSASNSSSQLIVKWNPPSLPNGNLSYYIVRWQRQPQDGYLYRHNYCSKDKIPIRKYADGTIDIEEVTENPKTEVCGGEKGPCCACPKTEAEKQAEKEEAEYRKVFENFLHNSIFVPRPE
Chain of Insulin-like growth factor 1 receptor (P08069 741-1367 limits assumed): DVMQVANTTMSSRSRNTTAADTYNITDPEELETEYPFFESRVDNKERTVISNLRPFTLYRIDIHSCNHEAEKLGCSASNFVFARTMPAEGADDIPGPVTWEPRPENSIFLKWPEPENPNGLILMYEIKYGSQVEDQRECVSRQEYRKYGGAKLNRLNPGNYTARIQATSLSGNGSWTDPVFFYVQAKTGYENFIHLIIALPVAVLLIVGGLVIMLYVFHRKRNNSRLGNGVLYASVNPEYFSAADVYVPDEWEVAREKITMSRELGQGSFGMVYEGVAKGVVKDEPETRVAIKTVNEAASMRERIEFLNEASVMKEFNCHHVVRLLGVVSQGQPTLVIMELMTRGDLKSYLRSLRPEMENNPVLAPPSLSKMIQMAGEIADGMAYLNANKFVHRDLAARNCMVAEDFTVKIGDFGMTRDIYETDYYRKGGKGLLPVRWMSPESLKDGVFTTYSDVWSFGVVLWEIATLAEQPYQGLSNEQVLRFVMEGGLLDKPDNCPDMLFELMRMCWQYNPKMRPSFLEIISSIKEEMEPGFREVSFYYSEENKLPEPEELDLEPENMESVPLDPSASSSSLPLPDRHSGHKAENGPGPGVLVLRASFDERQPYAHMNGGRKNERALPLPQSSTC
Chain of Proto-oncogene tyrosine-protein kinase Src (P12931 2-536 limits assumed): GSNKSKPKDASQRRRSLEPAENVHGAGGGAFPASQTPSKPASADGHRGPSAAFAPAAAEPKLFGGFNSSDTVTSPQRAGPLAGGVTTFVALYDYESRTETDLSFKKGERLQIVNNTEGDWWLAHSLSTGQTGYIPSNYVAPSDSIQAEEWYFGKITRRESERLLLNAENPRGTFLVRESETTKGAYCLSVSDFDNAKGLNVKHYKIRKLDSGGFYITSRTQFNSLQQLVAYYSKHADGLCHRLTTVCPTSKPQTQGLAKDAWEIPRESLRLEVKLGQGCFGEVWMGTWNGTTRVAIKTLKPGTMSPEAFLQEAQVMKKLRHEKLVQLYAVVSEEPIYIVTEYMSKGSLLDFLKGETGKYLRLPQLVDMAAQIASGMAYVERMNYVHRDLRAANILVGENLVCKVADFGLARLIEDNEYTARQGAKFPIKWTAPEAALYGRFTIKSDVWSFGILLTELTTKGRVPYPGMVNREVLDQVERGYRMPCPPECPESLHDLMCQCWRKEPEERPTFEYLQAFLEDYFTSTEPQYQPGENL
Chain of Casein kinase II subunit alpha (P68400 whole entry, the tested form may be a part): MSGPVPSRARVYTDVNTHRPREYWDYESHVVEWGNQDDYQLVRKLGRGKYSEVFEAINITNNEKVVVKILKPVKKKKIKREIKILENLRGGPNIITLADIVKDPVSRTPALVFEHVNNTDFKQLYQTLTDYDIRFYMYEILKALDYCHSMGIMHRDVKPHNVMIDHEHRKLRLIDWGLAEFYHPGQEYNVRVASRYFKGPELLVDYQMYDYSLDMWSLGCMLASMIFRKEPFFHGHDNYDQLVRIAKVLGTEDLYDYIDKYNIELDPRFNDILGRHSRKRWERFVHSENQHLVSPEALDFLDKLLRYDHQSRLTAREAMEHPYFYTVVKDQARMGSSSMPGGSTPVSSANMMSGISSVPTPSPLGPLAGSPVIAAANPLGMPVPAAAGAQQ

For `COc1cc(C2=C(c3cn(COCc4ccccc4)c4ccccc34)CNC2=O)cc(OC)c1OC`, the IC50 in assay [1] was 1.7 µM; in assay [2], 9.1 µM; in [3] it was 18 µM; in assay [4], > 50 µM; in assay [5] it was 1.6 µM; in assay [6], 36 µM. In addition, the IC50 in [7] is 11 µM; in assay [8] it was 36 µM.
As to `COc1cc(C2=C(c3cn(COCC[Si](C)(C)C)c4ccccc34)CNC2=O)cc(OC)c1OC`, the inhibition in assay [9] was found to be 30%. Besides, the IC50 in assay [1] stood at 5.6 µM; in assay [10], 44 µM; in [2], 4.5 µM; in assay [11], 22 µM; in [3] it was 8.7 µM; in assay [5], 3.1 µM. The IC50 in assay [6] was determined as 34 µM; in assay [7] it was 26 µM.
In [12], `CN[C@@H]1C[C@H]2O[C@@](C)([C@@H]1OC)n1c3ccccc3c3c4c(c5c6ccccc6n2c5c31)C(=O)NC4` displayed an Activity of 63.9%.
Turning to `COc1cc(C2=C(c3c[nH]c4ccccc34)C(=O)NC2=O)cc(OC)c1OC` [MALEIMIDE], the inhibition in [9] is 81%. The Activity in assay [13] amounted to 22.4%; in assay [14], 0.48.
